How the values were obtained:
Inner fruit [1] = test: Drug residues in Citrus sinensis cvs. Salustiana (Salustiana oranges) inner fruit at 600 mg/L treated for 1 min at 50 degC postharvest measured after overnight incubation at 17 degC by GC analysis; assay type: ADME
In short: (§1)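 'Salustiana' oranges were washed with water and air-dried. They were dipped 1 or 3 min in TBZ 600 mg/L at 20 or 50 °C, or 1 min in TBZ 600 mg/L plus 2% SBC at 20 °C, then dried overnight at 17 °C in the dark. Surface residue was taken by water extraction and wax residue by chloroform extraction. Inner residue was measured in fruit after both extractions. Extracts were dried under N2, taken up in acetone and analysed by GC. Values are mg/kg on a whole-fruit basis.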

Penicillium digitatum [2] = test: Fungicidal activity against Penicillium digitatum infected Valenica oranges assessed as fruit weight loss at 400 mg/L treated for 1 min at 40 degC postharvest at 20 hr after fungal conidial inoculation measured after 14 days of storage at 17 degC in presence of 1% SBC (water Rvb = 8.68%); assay type: functional
Penicillium digitatum [3] = test: (§2) Fungicidal activity against TBZ-sensitive Penicillium digitatum infected Valencia oranges assessed as postharvest green mold incidence at 400 mg/L treated for 1 min at 40 degC at 20 hr after fungal conidial inoculation measured after 7 days of storage at 20 degC in presence of 2% SBC (water Rvb = 14.2%); assay type: functional
In short: (§3)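 Fruit were surface-disinfected in 1 g/L hypochlorite for 30 s, rinsed, dried, then wounded twice equatorially (2 mm × 2 mm rod). Inoculation was a 1 min dip in P. digitatum conidia, 1 × 10^5 conidia/mL final. Fruit were held 20 h at 20 °C and 90% RH, dipped 1 min (SBC wt/vol), and air-dried. Storage was 20 °C, 90% RH. Decay incidence (% fruit with lesions) was scored at 5 d for mandarins and 7 d for oranges. Three replicates of 40 fruit were used; arcsin-transformed data were compared by LSD, p ≤ 0.05.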

Penicillium digitatum [4] = test: as §2, with “TBZ-resistant” for “TBZ-sensitive”, “Nova mandarins” for “Valencia oranges”, “5” for “7”, “1%” for “2%”, “76.7%)” for “14.2%)”; assay type: functional
Fruit [5] = test: Drug residues in Citrus sinensis cvs. Valencia late (Valencia oranges) at 600 mg/L treated for 1 min at 20 degC postharvest measured after 20 days of storage at 17 degC in presence of 0.5% SBC by GC analysis; assay type: ADME
In short: (§4)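 'Valencia' oranges were dipped 1 min in TBZ at 600 mg/L (20 °C, ±0.5, 1 or 2% wt/vol SBC), 400 mg/L (40 °C, ±SBC) or 200 mg/L (50 °C, alone), then air-dried. They were sampled at 0, 10 and 20 days at 17 °C. Peel of five fruit was frozen, and 5 g of homogenate was extracted with ethyl acetate/hexane (1/1) plus NaCl. The extract was dried under N2, taken up in acetone and analysed by GC. Results are mg/kg on a whole-fruit basis.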

Penicillium digitatum [6] = test: as §2, with “TBZ-resistant” for “TBZ-sensitive”, “600” for “400”, “20” for “40”, “0.5%” for “2%”, “85.8%)” for “14.2%)”; assay type: functional
Fruit [7] = test: Drug residues in Citrus sinensis cvs. Valencia late (Valencia oranges) at 400 mg/L treated for 1 min at 40 degC postharvest measured after 20 days of storage at 17 degC by GC analysis; assay type: ADME; in short: as §4
Penicillium digitatum [8] = test: Fungicidal activity against TBZ-sensitive Penicillium digitatum infected Valencia oranges assessed as postharvest green mold incidence at 200 mg/L treated for 1 min at 50 degC at 20 hr after fungal conidial inoculation measured after 7 days of storage at 20 degC (water Rvb = 53.3%); assay type: functional; in short: as §3
Penicillium digitatum [9] = test: as §2, with “600” for “400”, “20” for “40”, “1%” for “2%”, “30.8%)” for “14.2%)”; assay type: functional; in short: as §3
Penicillium digitatum [10] = test: as §2, with “Nova mandarins” for “Valencia oranges”, “5” for “7”, “1%” for “2%”, “93.3%)” for “14.2%)”; assay type: functional; in short: as §3
Fruit [11] = test: Drug residues in Citrus sinensis cvs. Valencia late (Valencia oranges) at 600 mg/L treated for 1 min at 20 degC postharvest measured immediately post-drug treatment in presence of 2% SBC by GC analysis; assay type: ADME; in short: as §4
Penicillium digitatum [12] = test: Fungicidal activity against Penicillium digitatum infected Valenica oranges assessed as fruit weight loss at 600 mg/L treated for 1 min at 20 degC postharvest at 20 hr after fungal conidial inoculation measured after 21 days of storage at 17 degC in presence of 2% SBC (water Rvb = 11.89%); assay type: functional
Fruit [13] = test: Drug residues in Citrus sinensis cvs. Valencia late (Valencia oranges) at 400 mg/L treated for 1 min at 40 degC postharvest measured immediately post-drug treatment in presence of 2% SBC by GC analysis; assay type: ADME; in short: as §4
Penicillium digitatum [14] = test: Fungicidal activity against TBZ-resistant Penicillium digitatum infected Nova mandarins assessed as postharvest green mold incidence at 200 mg/L treated for 1 min at 50 degC at 20 hr after fungal conidial inoculation measured after 5 days of storage at 20 degC (water Rvb = 95.0%); assay type: functional
Inner fruit [15] = test: Drug residues in Citrus sinensis cvs. Salustiana (Salustiana oranges) inner fruit at 600 mg/L treated for 1 min at 20 degC postharvest measured after overnight incubation at 17 degC in presence of 2% SBC by GC analysis; assay type: ADME; in short: as §1
Fruit [16] = test: Total drug residues in Citrus sinensis cvs. Salustiana (Salustiana oranges) fruit at 600 mg/L treated for 1 min at 20 degC postharvest measured after overnight incubation at 17 degC in presence of 2% SBC by GC analysis; assay type: ADME
In short: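 'Salustiana' oranges were water-washed, dried, dipped, then dried overnight at 17 °C in the dark. Unextracted fruit were used for total residues. Peel from five oranges was frozen at -18 °C. 5 g homogenized peel was extracted with 10 mL ethyl acetate/hexane (1/1) plus 2 g NaCl, shaken 30 min, then 1 mL of organic layer was dried under N2, redissolved in acetone, and run by GC without cleanup. Results are on a whole-fruit basis.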

Penicillium digitatum [17] = test: Fungicidal activity against Penicillium digitatum infected Valenica oranges assessed as fruit weight loss at 400 mg/L treated for 1 min at 40 degC postharvest at 20 hr after fungal conidial inoculation measured after 7 days of storage at 17 degC in presence of 1% SBC (water Rvb = 4.49%); assay type: functional
Fruit surface = test: Drug residues on Citrus sinensis cvs. Salustiana (Salustiana oranges) fruit surface at 600 mg/L treated for 1 min at 50 degC postharvest measured after overnight incubation at 17 degC by GC analysis; assay type: ADME; in short: as §1
Fruit [18] = test: Drug residues in Citrus sinensis cvs. Valencia late (Valencia oranges) at 200 mg/L treated for 1 min at 50 degC postharvest measured immediately post-drug treatment by GC analysis; assay type: ADME; in short: as §4
Penicillium digitatum [19] = test: Fungicidal activity against TBZ-resistant Penicillium digitatum infected Nova mandarins assessed as postharvest green mold incidence at 600 mg/L treated for 1 min at 20 degC at 20 hr after fungal conidial inoculation measured after 5 days of storage at 20 degC in presence of 2% SBC (water Rvb = 61.7%); assay type: functional
Penicillium digitatum [20] = test: Fungicidal activity against Penicillium digitatum infected Valenica oranges assessed as fruit weight loss at 600 mg/L treated for 1 min at 20 degC postharvest at 20 hr after fungal conidial inoculation measured after 21 days of storage at 17 degC (water Rvb = 7.98%); assay type: functional

## c1ccc2[nH]c(-c3cscn3)nc2c1 [THIABENDAZOLE]
Inner fruit [1]
  Drug uptake: 0.17 mg/kg
Penicillium digitatum [2]
  Activity: 8.11%
Penicillium digitatum [3]
  Activity: 12.5%
Penicillium digitatum [4]
  Activity: 40%
Fruit [5]
  Drug uptake: 1.31 mg/kg
Penicillium digitatum [6]
  Activity: 38.3%
Fruit [7]
  Drug uptake: 0.87 mg/kg
Penicillium digitatum [8]
  Activity: 5.8%
Penicillium digitatum [9]
  Activity: 9.2%
Penicillium digitatum [10]
  Activity: 5%
Fruit [11]
  Drug uptake: 1.22 mg/kg
Penicillium digitatum [12]
  Activity: 13.39%
Fruit [13]
  Drug uptake: 0.74 mg/kg
Penicillium digitatum [14]
  Activity: 65%
Inner fruit [15]
  Drug uptake: 0.01 mg/kg
Fruit [16]
  Drug uptake: 0.91 mg/kg
Penicillium digitatum [17]
  Activity: 3.98%
Fruit surface
  Drug uptake: 0.66 mg/kg
Fruit [18]
  Drug uptake: 0.45 mg/kg
Penicillium digitatum [19]
  Activity: 40%
Penicillium digitatum [20]
  Activity: 8.85%

From ChEMBL document CHEMBL3045217, “Factors affecting the synergy of thiabendazole, sodium bicarbonate, and heat to control postharvest green mold of citrus fruit” (J Agric Food Chem, 2008)
